Data reported in ChEMBL document CHEMBL3272327, “Hypocholesterolemic activity of 1,3-bis(substituted phenoxy)-2-propanones” (J Med Chem, 1976).

What was measured:
Mus musculus [1] = organism: Mus musculus; assay: Antifertility activity in CF1 mouse assessed as proportion of reabsorption litter at 10 ug (reference value: 100 +/- 25%); type: ADME, organism-based; conditions: in vivo
Mus musculus [2] = organism: Mus musculus; assay: Antifertility activity in CF1 mouse assessed as proportion of pregnant animals at 10 ug (reference value: 100%); type: ADME, organism-based; conditions: in vivo
Mus musculus [3] = organism: Mus musculus; assay: Antifertility activity in CF1 mouse assessed as proportion of fetus per litter at 10 ug (reference value: 100 +/- 25%); type: ADME, organism-based; conditions: in vivo
Rattus norvegicus [4] = assay: Hypocholesterolemic activity in Sprague-Dawley rat assessed as serum cholesterol level at 10 mg/kg/day, po administered via intubation measured on day 10 by Liebermann-Burchard reaction (reference value: 100%); type: functional
Rattus norvegicus [5] = assay: Hypocholesterolemic activity in Sprague-Dawley rat assessed as serum cholesterol level at 10 mg/kg/day, po administered via intubation measured on day 16 by Liebermann-Burchard reaction (reference value: 100%); type: functional
Rattus norvegicus [6] = assay: Hypocholesterolemic activity in Sprague-Dawley rat assessed as serum cholesterol level at 10 mg/kg/day, po administered via intubation measured on day 4 by Liebermann-Burchard reaction (reference value: 100%); type: functional
Rattus norvegicus [7] = assay: Effect on DNA content in rat liver at 10 mg/kg/day administered for 16 days (reference value: 100 +/- 25%); type: ADME, organism-based; conditions: in vivo, 384 h
Rattus norvegicus [8] = assay: Effect on testes weight in rat at 10 mg/kg/day administered for 16 days measured 24 hrs after last drug dosage relative to total body weight (reference value: 1.10 +/- 0.17%); type: ADME, organism-based, Testis; conditions: in vivo
Mus musculus [9] = assay: Antifertility activity in CF1 mouse assessed as proportion of fetus per litter at 50 mg/kg/day, ip (reference value: 100 +/- 25%); type: ADME, organism-based; set-up: route intraperitoneal; conditions: in vivo
Rattus norvegicus [10] = assay: Effect on protein content in rat liver at 10 mg/kg/day administered for 16 days (reference value: 100 +/- 6%); type: ADME, organism-based; conditions: in vivo, 384 h
Mus musculus [11] = assay: Antifertility activity in CF1 mouse assessed as proportion of reabsorption litter at 50 mg/kg/day, ip (reference value: 100 +/- 25%); type: ADME, organism-based; set-up: route intraperitoneal; conditions: in vivo
Rattus norvegicus [12] = assay: Effect on RNA content in rat liver at 10 mg/kg/day administered for 16 days (reference value: 100 +/- 8%); type: ADME, organism-based; conditions: in vivo, 384 h
Rattus norvegicus [13] = assay: Effect on lipid content in rat liver at 10 mg/kg/day administered for 16 days (reference value: 100 +/- 16%); type: ADME, organism-based; conditions: in vivo, 384 h
Rattus norvegicus [14] = assay: Effect on liver weight in rat at 10 mg/kg/day administered for 16 days measured 24 hrs after last drug dosage relative to total body weight (reference value: 4.54 +/- 0.29%); type: ADME, organism-based; conditions: in vivo
Rattus norvegicus [15] = assay: Hypocholesterolemic activity in rat assessed as serum triglyceride level at 10 mg/kg/day administered for 8 days (reference value: 100 +/- 15%); type: functional
How it was run: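 Male Sprague-Dawley rats dosed orally at 10 mg/kg/day in 1% CMC. Serum triglycerides were measured with a stat pack kit after 8 days of dosing. Expressed as percent of vehicle control, N = 8; Student's t test.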

Rattus norvegicus [16] = assay: Effect on heart weight in rat at 10 mg/kg/day administered for 16 days measured 24 hrs after last drug dosage relative to total body weight (reference value: 0.43 +/- 0.10%); type: ADME, organism-based; conditions: in vivo
Rattus norvegicus [17] = assay: Effect on epididymis and vas deferens weight in rat at 10 mg/kg/day administered for 16 days measured 24 hrs after last drug dosage relative to total body weight (reference value: 0.24 +/- 0.07%); type: ADME, organism-based; conditions: in vivo
Rattus norvegicus [18] = assay: Effect on kidney weight in rat at 10 mg/kg/day administered for 16 days measured 24 hrs after last drug dosage relative to total body weight (reference value: 0.96 +/- 0.08%); type: ADME, organism-based; conditions: in vivo
Mus musculus [19] = assay: Antifertility activity in CF1 mouse assessed as proportion of pregnant animals at 50 mg/kg/day, ip (reference value: 100%); type: ADME, organism-based; set-up: route intraperitoneal; conditions: in vivo
[20] = Solubility of the compound in 1% CMC; type: physicochemical
Rattus norvegicus [21] = assay: Uterotrophic activity in ovariectomized Sprague-Dawley rat assessed as uterine weight administered for 3 days (reference value: 100 +/- 27%); type: organism-based, Uterus; conditions: in vivo, 72 h
[22] = Toxicity in ip dosed CF1 mouse assessed as animal death; type: organism-based; conditions: in vivo
How it was run: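 Male CF1 mice given active propanones ip over 10 mg to 6 g/kg where solubility allowed; deaths recorded to estimate LD50.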

Rattus norvegicus [23] = assay: Effect on glycogen content in rat liver at 10 mg/kg/day administered for 16 days (reference value: 100 +/- 24%); type: ADME, organism-based; conditions: in vivo, 384 h
Rattus norvegicus [24] = assay: Effect on vesicular gland weight in rat at 10 mg/kg/day administered for 16 days measured 24 hrs after last drug dosage relative to total body weight (reference value: 0.11 +/- 0.04%); type: ADME, organism-based; conditions: in vivo

Compound: CC/C(=C(/CC)c1ccc(O)cc1)c1ccc(O)cc1 [DIETHYLSTILBESTROL]
- Activity (Mus musculus [1]): 0%
- Activity (Mus musculus [2]): 0%
- Activity (Mus musculus [3]): 0%

Compound: CCCCCCCCCCCCCCCCOCC(=O)COCCCCCCCCCCCCCCCC
- Activity (Rattus norvegicus [4]): 89%
- Activity (Rattus norvegicus [5]): 91%
- Activity (Rattus norvegicus [6]): 88%

Compound: O=C(COc1ccc(Cl)cc1)COc1ccc(Cl)cc1
- Activity (Rattus norvegicus [7]): 78%
- Activity (Rattus norvegicus [4]): 64%
- Activity (Rattus norvegicus [8]): 1.23%
- Activity (Rattus norvegicus [5]): 62%
- Activity (Mus musculus [9]): 84%
- Activity (Rattus norvegicus [10]): 91%
- Activity (Mus musculus [11]): 30%
- Activity (Rattus norvegicus [12]): 99%
- Activity (Rattus norvegicus [13]): 101%
- Activity (Rattus norvegicus [14]): 4.51%
- Activity (Rattus norvegicus [15]): 108%
- Activity (Rattus norvegicus [16]): 0.39%
- Activity (Rattus norvegicus [17]): 0.26%
- Activity (Rattus norvegicus [18]): 0.86%
- Activity (Mus musculus [19]): 100%
- solubility [20]: Insoluble
- Activity (Rattus norvegicus [21]): 48%
- LD50 [22]: > 2000 mg/kg
- Activity (Rattus norvegicus [23]): 105%
- Activity (Rattus norvegicus [24]): 0.14%
- Activity (Rattus norvegicus [6]): 81%

Compound: O=C(CSc1ccccc1)CSc1ccccc1
- Activity (Rattus norvegicus [4]): 101%
- Activity (Rattus norvegicus [5]): 79%
- Activity (Rattus norvegicus [6]): 96%

Compound: Cc1cc(Cl)c(OCC(=O)COc2cc(C)c(C)cc2Cl)cc1C
- Activity (Rattus norvegicus [4]): 65%
- Activity (Rattus norvegicus [8]): 1.24%
- Activity (Rattus norvegicus [5]): 58%
- Activity (Rattus norvegicus [14]): 4.8%
- Activity (Rattus norvegicus [16]): 0.52%
- Activity (Rattus norvegicus [17]): 0.27%
- Activity (Rattus norvegicus [18]): 1.06%
- solubility [20]: Insoluble
- Activity (Rattus norvegicus [21]): 56%
- LD50 [22]: > 2000 mg/kg
- Activity (Rattus norvegicus [24]): 0.16%
- Activity (Rattus norvegicus [6]): 79%

Compound: Cc1cccc(OCC(=O)COc2cccc(C)c2)c1
- Activity (Rattus norvegicus [4]): 119%
- Activity (Rattus norvegicus [5]): 97%
- Activity (Rattus norvegicus [6]): 115%

Compound: O=C(CS(=O)(=O)c1ccc(Cl)cc1)CS(=O)(=O)c1ccc(Cl)cc1
- Activity (Rattus norvegicus [4]): 86%
- Activity (Rattus norvegicus [5]): 91%
- Activity (Rattus norvegicus [6]): 82%

Compound: CCOc1ccc(OCC(=O)COc2ccc(OCC)cc2)cc1
- Activity (Rattus norvegicus [4]): 96%
- Activity (Rattus norvegicus [5]): 85%
- Activity (Rattus norvegicus [6]): 77%

Compound: CC(Cc1ccccc1)C(=O)C(C)Cc1ccccc1 (centres undefined)
- Activity (Mus musculus [9]): 0%
- Activity (Mus musculus [11]): 0%
- Activity (Mus musculus [19]): 0%

Compound: CC(=O)C(O)(Cc1ccccc1)Cc1ccccc1
- Activity (Rattus norvegicus [4]): 77%
- Activity (Rattus norvegicus [5]): 84%
- Activity (Rattus norvegicus [6]): 88%

Compound: Cc1ccc(OCC(=O)C(O)(Cc2ccccc2)Cc2ccccc2)cc1
- Activity (Rattus norvegicus [4]): 72%
- Activity (Rattus norvegicus [5]): 70%
- Activity (Rattus norvegicus [6]): 80%

Compound: O=C(COc1cc(Cl)c(Cl)cc1Cl)COc1cc(Cl)c(Cl)cc1Cl
- Activity (Rattus norvegicus [4]): 82%
- Activity (Rattus norvegicus [5]): 97%
- Activity (Rattus norvegicus [6]): 94%

Compound: O=C(COc1ccc(Br)cc1)COc1ccc(Br)cc1
- Activity (Rattus norvegicus [4]): 85%
- Activity (Rattus norvegicus [5]): 85%
- Activity (Rattus norvegicus [6]): 74%

Compound: C#C[C@]1(O)CC[C@H]2[C@@H]3CCc4cc(O)ccc4[C@H]3CC[C@@]21C [ETHINYL ESTRADIOL]
- Activity (Rattus norvegicus [21]): 231%

Compound: Cc1ccccc1OCC(=O)COc1ccccc1C
- Activity (Rattus norvegicus [4]): 92%
- Activity (Rattus norvegicus [5]): 90%
- Activity (Rattus norvegicus [6]): 90%

Compound: O=C(CSc1ccc(Cl)cc1)CSc1ccc(Cl)cc1
- Activity (Rattus norvegicus [4]): 73%
- Activity (Rattus norvegicus [8]): 1.13%
- Activity (Rattus norvegicus [5]): 66%
- Activity (Rattus norvegicus [14]): 4.53%
- Activity (Rattus norvegicus [17]): 0.25%
- Activity (Rattus norvegicus [18]): 0.94%
- solubility [20]: Insoluble
- Activity (Rattus norvegicus [21]): 86%
- LD50 [22]: > 3000 mg/kg
- Activity (Rattus norvegicus [24]): 0.12%
- Activity (Rattus norvegicus [6]): 70%

Compound: CCCc1ccc(OCC(=O)COc2ccc(CCC)cc2)cc1
- Activity (Rattus norvegicus [4]): 88%
- Activity (Rattus norvegicus [5]): 78%
- Activity (Rattus norvegicus [6]): 94%
